Data on two compounds can be found in ChEMBL document CHEMBL3272249, “Esters of N-tert-butylarterenol. Long-acting new bronchodilators with reduced cardiac effects” (J Med Chem, 1976).

Molecules are shown by their SMILES. A value given as a limit tells only on which side of the number the result lay.

In series [1] the test system is Canis familiaris. The experiment in a line: Cardiotoxicity in spontaneously respiring dog assessed as degree of increase in heart rate at 0.35 to 2 mg/kg, iv relative to control. In kind it is toxicity, organism-based, Canis lupus familiaris. On the set-up: dose 0.35-2 mg/kg, route intravenous. To be noted: in vivo. An outline of the steps:
(§1)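 Anesthetized, spontaneously respiring dogs. Heart rate monitored by lead II EKG; blood pressure from right femoral artery by pressure transducer. Rise in heart rate (beats/min) scored ±=5-15, +=20-40, ++=40-60, +++=>60, n>4/dose; duration of the rise in h. Drug stocks freshly made in distilled water, diluted in physiological saline, kept on ice.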

For series [2], the system named is Canis familiaris. The experiment in a line: Cardiotoxicity in spontaneously respiring dog assessed as degree of increase in heart rate at 50 to 300 mg/kg, id relative to control. In kind it is toxicity, organism-based, Canis lupus familiaris. Also on record: dose 50-300 mg/kg, route intraduodenal. The note with it: in vivo, other. An outline of the steps:
as §1

Series [3] relates to Canis familiaris. Nature of the series: Cardiotoxicity in spontaneously respiring dog assessed as degree of increase in heart rate at 150 to 300 mg/kg, it relative to control. The note with it: in vivo, inhaled_or_intranasal. The series is classed as toxicity, organism-based, Canis lupus familiaris. On the set-up: dose 150-300 mg/kg, route endotracheal. An outline of the steps: as §1

The subject of series [4] is Canis familiaris. Nature of the series: Cardiotoxicity in spontaneously respiring dog assessed as time of increase in heart rate at 0.35 to 2 mg/kg, iv relative to control. In kind it is toxicity, organism-based, Canis lupus familiaris. Also on record: dose 0.35-2 mg/kg, route intravenous. To be noted: in vivo. An outline of the steps:
as §1

The test system of series [5] is Canis familiaris. Nature of the series: Cardiotoxicity in spontaneously respiring dog assessed as time of increase in heart rate at 50 to 300 mg/kg, id relative to control. In kind it is toxicity, organism-based, Canis lupus familiaris. To be noted: in vivo, other. Also on record: dose 50-300 mg/kg, route intraduodenal. The essentials: as §1
Series [6] has as its system Canis familiaris. Nature of the series: Cardiotoxicity in spontaneously respiring dog assessed as time of increase in heart rate at 150 to 300 mg/kg, it relative to control. In kind it is toxicity, organism-based, Canis lupus familiaris. On the set-up: dose 150-300 mg/kg, route endotracheal. The note with it: in vivo, inhaled_or_intranasal. An outline of the steps: as §1

The test system of series [7] is Canis familiaris. Nature of the series: Bronchodilator activity in dog assessed as time of inhibition of carbachol or histamine-induced bronchoconstriction at 0.35 to 2 mg/kg, iv relative to control. In kind it is functional, Canis lupus familiaris. The note with it: dose mg/kg 0.35-2. An outline of the steps:
(§2)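 Dog with airway cannulated through a nonbreathing valve. Bronchoconstriction induced by iv carbachol (2–4 µg/kg) or histamine diphosphate (20–50 µg/kg); airway pressure recorded by pressure transducer. Each compound tested against both agonists in different animals, and results were combined and averaged. Bronchodilation = % inhibition of control constriction; degree scored as +, ++, +++ (20-45, 45-70, >70%) from higher dose, ≥3 dogs/dose; duration in h.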

Series [8] has as its system Canis familiaris. The experiment in a line: Bronchodilator activity in dog assessed as time of inhibition of carbachol or histamine-induced bronchoconstriction at 50 to 300 mg/kg, id relative to control. In kind it is functional, Canis lupus familiaris. The note with it: dose mg/kg 50-300; route intraduodenal. The essentials: as §2
Series [9] relates to Canis familiaris. Nature of the series: Bronchodilator activity in dog assessed as time of inhibition of carbachol or histamine-induced bronchoconstriction at 150 to 300 mg/kg, it relative to control. The note with it: dose mg/kg 150-300; route endotracheal. The series is classed as functional, Canis lupus familiaris. An outline of the steps: as §2
For series [10], the system named is Canis familiaris. Nature of the series: Bronchodilator activity in dog assessed as degree of inhibition of carbachol or histamine-induced bronchoconstriction at 0.35 to 2 mg/kg, iv relative to control. The series is classed as functional, Canis lupus familiaris. To be noted: dose mg/kg 0.35-2. An outline of the steps:
as §2

The test system of series [11] is Canis familiaris. The experiment in a line: Bronchodilator activity in dog assessed as degree of inhibition of carbachol or histamine-induced bronchoconstriction at 50 to 300 mg/kg, id relative to control. The series is classed as functional, Canis lupus familiaris. The note with it: dose mg/kg 50-300; route intraduodenal. An outline of the steps:
as §2

Series [12] deals with Canis familiaris. Nature of the series: Bronchodilator activity in dog assessed as degree of inhibition of carbachol or histamine-induced bronchoconstriction at 150 to 300 mg/kg, it relative to control. The note with it: dose mg/kg 150-300; route endotracheal. The series is classed as functional, Canis lupus familiaris. The essentials:
as §2

Series [13] concerns Canis familiaris. The experiment in a line: Cardiotoxicity in spontaneously respiring dog assessed as degree of increase in heart rate at 0.3 to 2 mg/kg, iv relative to control. The series is classed as toxicity, organism-based, Canis lupus familiaris. The note with it: in vivo. Also on record: dose 0.3-2 mg/kg, route intravenous. An outline of the steps: (§3)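 Anesthetized, spontaneously respiring dogs. Heart rate was taken from a lead II EKG, and blood pressure from the right femoral artery by transducer. The increase in heart rate (beats/min) was scored on a graded scale with more than 4 dogs per dose, and its duration was recorded. Drugs were dissolved fresh in distilled water, diluted in physiological saline and kept on ice.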

Series [14] concerns Canis familiaris. Nature of the series: Cardiotoxicity in spontaneously respiring dog assessed as degree of increase in heart rate at 50 to 240 mg/kg, id relative to control. The series is classed as toxicity, organism-based, Canis lupus familiaris. On the set-up: dose 50-240 mg/kg, route intraduodenal. The note with it: in vivo, other. The essentials:
as §3

Series [15] has as its system Canis familiaris. Nature of the series: Cardiotoxicity in spontaneously respiring dog assessed as degree of increase in heart rate at 125 to 150 mg/kg, it relative to control. The note with it: in vivo, inhaled_or_intranasal. In kind it is toxicity, organism-based, Canis lupus familiaris. Also on record: dose 125-150 mg/kg, route endotracheal. An outline of the steps: as §3

In series [16] the test system is Canis familiaris. The experiment in a line: Cardiotoxicity in spontaneously respiring dog assessed as time of increase in heart rate at 0.3 to 2 mg/kg, iv relative to control. In kind it is toxicity, organism-based, Canis lupus familiaris. Also on record: dose 0.3-2 mg/kg, route intravenous. To be noted: in vivo. An outline of the steps: as §3
Series [17] deals with Canis familiaris. The experiment in a line: Cardiotoxicity in spontaneously respiring dog assessed as time of increase in heart rate at 50 to 240 mg/kg, id relative to control. The series is classed as toxicity, organism-based, Canis lupus familiaris. On the set-up: dose 50-240 mg/kg, route intraduodenal. To be noted: in vivo, other. An outline of the steps:
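Anesthetized, spontaneously respiring dogs. Heart rate monitored by lead II EKG, with blood pressure taken from the right femoral artery by pressure transducer and recorded on a polygraph. Drug stocks made fresh in distilled water, diluted in physiological saline and kept on ice. Dosing was iv, id or it as listed. The duration of the heart-rate increase was recorded in h, with more than 4 dogs per dose.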

Series [18] deals with Canis familiaris. Nature of the series: Cardiotoxicity in spontaneously respiring dog assessed as time of increase in heart rate at 125 to 250 mg/kg, it relative to control. In kind it is toxicity, organism-based, Canis lupus familiaris. Also on record: dose 125-250 mg/kg, route endotracheal. The note with it: in vivo, inhaled_or_intranasal. An outline of the steps: as §3

Series [19] deals with Canis familiaris. The experiment in a line: Bronchodilator activity in dog assessed as degree of inhibition of carbachol or histamine-induced bronchoconstriction at 125 to 250 mg/kg, it relative to control. The series is classed as functional, Canis lupus familiaris. The note with it: dose mg/kg 125-250; route endotracheal. An outline of the steps:
as §2

Series [20] relates to Canis familiaris. Nature of the series: Bronchodilator activity in dog assessed as time of inhibition of carbachol or histamine-induced bronchoconstriction at 0.3 to 2 mg/kg, iv relative to control. The series is classed as functional, Canis lupus familiaris. The note with it: dose mg/kg 0.3-2. An outline of the steps:
as §2

Series [21] deals with Canis familiaris. The experiment in a line: Bronchodilator activity in dog assessed as time of inhibition of carbachol or histamine-induced bronchoconstriction at 50 to 240 mg/kg, id relative to control. The series is classed as functional, Canis lupus familiaris. The note with it: dose mg/kg 50-240; route intraduodenal. An outline of the steps:
as §2

For series [22], the system named is Canis familiaris. Nature of the series: Bronchodilator activity in dog assessed as time of inhibition of carbachol or histamine-induced bronchoconstriction at 125 to 250 mg/kg, it relative to control. The series is classed as functional, Canis lupus familiaris. To be noted: dose mg/kg 125-250; route endotracheal. An outline of the steps:
as §2

Series [23] has as its system Canis familiaris. Nature of the series: Bronchodilator activity in dog assessed as degree of inhibition of carbachol or histamine-induced bronchoconstriction at 0.3 to 2 mg/kg, iv relative to control. The series is classed as functional, Canis lupus familiaris. To be noted: dose mg/kg 0.3-2. The essentials: as §2
The subject of series [24] is Canis familiaris. Nature of the series: Bronchodilator activity in dog assessed as degree of inhibition of carbachol or histamine-induced bronchoconstriction at 50 to 240 mg/kg, id relative to control. In kind it is functional, Canis lupus familiaris. The note with it: dose mg/kg 50-240; route intraduodenal. The essentials: as §2

`CC(C)(C)NC[C@H](O)c1ccc(O)c(O)c1`: the Activity in series [1] was 40%; in series [2], 40%; in series [3], 20%. Also, the Time was < 0.25 h in [4]; 3 h in series [5]; 1 h in series [6]; >1 h in series [7]; 3 h in [8]; <2 h in series [9]. In addition, the “inhibition (INH)” value in series [10] is recorded as >70%; in series [11] it was 45%; in series [12] it was >70%.

In the case of `CC(C)NCC(O)c1ccc(O)c(O)c1` (centres undefined) [ISOPROTERENOL], the Activity in series [13] is on record as > 60%; in [14] it was 40%; in series [15] it was 20%. For the same compound, the Time in series [16] was < 0.25 h; in series [17], 2 h; in series [18], 1 h; in series [20], <1 h; in series [21] it was <2 h; in series [22] it was <1 h. In addition, the “inhibition (INH)” value in series [19] was >70%; in series [23] it was >70%; in series [24] it was 20%.
